In brackets after ≈: the same amount, converted by molar mass.
Test system: J774.2
Assay: Antiinflammatory activity in lipopolysaccharide-induced mouse J774.2 cells assessed as inhibition of nitric oxide production at 25 ug/mL after 24 hrs by Griess method
Format: functional
Conditions: J774.2, 24 h
Summary of the method: (§1)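 J774.2 mouse macrophages grown in DMEM with 10% FBS, seeded at 10⁶ cells/mL. NOS-2 induced with E. coli LPS; compounds at 25 µg/mL added right after LPS, 37 °C, 5% CO₂. Supernatant taken at 24 h and nitrite read by Griess reagent (sulfanilamide, then naphthylethylenediamine in 2.5% phosphoric acid), 10 min at 23 °C, A550. Quantified against a sodium nitrite standard curve; mean ± SD of duplicate readings.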

SMILES	inhibition at 25 µg/mL [%]
CC(=O)OC[C@H]1O[C@@H](SC(=S)C2=C(Nc3ccc(Cl)cc3Cl)CC(C)(C)CC2=O)[C@H](OC(C)=O)[C@@H](OC(C)=O)[C@H]1OC(C)=O	66.8
CCCCSC(=S)C1=C(Nc2ccc(Cl)cc2)CC(C)(C)CC1=O	23.6
CCCCCCCCCCCSC(=S)C1=C(Nc2ccc(Cl)cc2)CC(C)(C)CC1=O	16.5
CC(=O)OC[C@H]1O[C@@H](SC(=S)C2=C(Nc3ccc(Cl)cc3)CC(C)(C)CC2=O)[C@H](OC(C)=O)[C@@H](OC(C)=O)[C@@H]1OC(C)=O	77.3
CC1(C)CC(=O)C(C(=S)SCc2ccccc2)=C(Nc2ccc(Br)cc2)C1	38.5
CC1(C)CC(=O)C=C(Nc2ccc(Cl)cc2Cl)C1	42.1
CC1(C)CC(=O)C(C(=S)SCCO)=C(Nc2ccc(Br)cc2)C1	37
CC1(C)CC(=O)C(C(=S)SCCO)=C(Nc2ccc(Cl)cc2Cl)C1	44.8
CC1(C)CC(=O)C(C(=S)SCCO)=C(Nc2ccc(Cl)cc2)C1	43.3
CCCCCCCCCCCSC(=S)C1=C(Nc2ccc(Cl)cc2Cl)CC(C)(C)CC1=O	39.7

Test system: not listed separately
Assay: Antiinflammatory activity in human whole blood phagocytes assessed as inhibition of respiratory burst measuring ROS after 30 mins by luminol-enhanced chemiluminescence assay
Format: functional, cell-based
Conditions: 0.5 h
Summary of the method: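 Luminol-enhanced chemiluminescence of whole blood phagocytes. Compounds at 1.0, 10 and 100 µg/mL in HBSS⁺⁺ (with Ca²⁺/Mg²⁺) were incubated with whole blood diluted 1:50 for 30 min at 37 °C. Luminol and serum-opsonized zymosan (S. cerevisiae) were then added. ROS kinetics were monitored by luminometer for 50 min in repeated scan mode, with positive, negative and blank controls.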

SMILES	IC50 [µg/mL]
CC(=O)OC[C@H]1O[C@@H](SC(=S)C2=C(Nc3ccc(Cl)cc3Cl)CC(C)(C)CC2=O)[C@H](OC(C)=O)[C@@H](OC(C)=O)[C@H]1OC(C)=O	5.94
CCCCSC(=S)C1=C(Nc2ccc(Cl)cc2)CC(C)(C)CC1=O	> 100
CCCCCCCCCCCSC(=S)C1=C(Nc2ccc(Cl)cc2)CC(C)(C)CC1=O	> 100
CC(=O)OC[C@H]1O[C@@H](SC(=S)C2=C(Nc3ccc(Cl)cc3)CC(C)(C)CC2=O)[C@H](OC(C)=O)[C@@H](OC(C)=O)[C@@H]1OC(C)=O	90
CC1(C)CC(=O)C(C(=S)SCc2ccccc2)=C(Nc2ccc(Br)cc2)C1	> 100
CC1(C)CC(=O)C=C(Nc2ccc(Cl)cc2Cl)C1	> 100
CC1(C)CC(=O)C(C(=S)SCCO)=C(Nc2ccc(Br)cc2)C1	> 100
CC1(C)CC(=O)C(C(=S)SCCO)=C(Nc2ccc(Cl)cc2Cl)C1	> 100
CC1(C)CC(=O)C(C(=S)SCCO)=C(Nc2ccc(Cl)cc2)C1	> 100
CCCCCCCCCCCSC(=S)C1=C(Nc2ccc(Cl)cc2Cl)CC(C)(C)CC1=O	> 100

Test system: PBMC
Assay: Immunosuppressive activity in human PBMC assessed as inhibition of PHA-induced cell proliferation after 72 hrs by [methyl-3H]thymidine incorporation assay
Format: functional, cell-based
Conditions: not given
Summary of the method: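 Human PBMCs from healthy donor venous blood, isolated by density separation and cultured in RPMI-1640 with 10% FBS. Stimulated with PHA in the presence of increasing compound concentrations for 72 h at 37 °C, 5% CO₂. [methyl-³H]thymidine 0.5 µCi/well added for a further 18 h, then harvested and counted by liquid scintillation. Expressed as % of stimulated control, mean ± SD of triplicates; IC50 derived.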

SMILES	IC50 [µg/mL]	inhibition
CC(=O)OC[C@H]1O[C@@H](SC(=S)C2=C(Nc3ccc(Cl)cc3Cl)CC(C)(C)CC2=O)[C@H](OC(C)=O)[C@@H](OC(C)=O)[C@H]1OC(C)=O	3.9 (≈ 5.65 µM)	–
CCCCSC(=S)C1=C(Nc2ccc(Cl)cc2)CC(C)(C)CC1=O	> 50	–
CCCCCCCCCCCSC(=S)C1=C(Nc2ccc(Cl)cc2)CC(C)(C)CC1=O	> 50	–
CC(=O)OC[C@H]1O[C@@H](SC(=S)C2=C(Nc3ccc(Cl)cc3)CC(C)(C)CC2=O)[C@H](OC(C)=O)[C@@H](OC(C)=O)[C@@H]1OC(C)=O	9.9 (≈ 15.1 µM)	Dose-dependent effect
CC1(C)CC(=O)C(C(=S)SCc2ccccc2)=C(Nc2ccc(Br)cc2)C1	> 50	–
CC1(C)CC(=O)C=C(Nc2ccc(Cl)cc2Cl)C1	17.6 (≈ 61.9 µM)	–
CC1(C)CC(=O)C(C(=S)SCCO)=C(Nc2ccc(Br)cc2)C1	8.3 (≈ 20 µM)	Dose-dependent effect
CC1(C)CC(=O)C(C(=S)SCCO)=C(Nc2ccc(Cl)cc2Cl)C1	> 50	–
CC1(C)CC(=O)C(C(=S)SCCO)=C(Nc2ccc(Cl)cc2)C1	21 (≈ 56.8 µM)	–
CCCCCCCCCCCSC(=S)C1=C(Nc2ccc(Cl)cc2Cl)CC(C)(C)CC1=O	> 50	–

Test system: THP-1
Assay: Antiinflammatory activity in PMA-stimulated human THP1 cells assessed as inhibition of LPS-induced TNFalpha production at 25 ug/mL after 4 hrs
Format: functional
Conditions: THP-1, 4 h
Summary of the method: (§2)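 THP-1 cells plated at 2.5 × 10⁵ cells/mL and differentiated to macrophage-like cells with PMA (20 ng/mL final) for 24 h at 37 °C, 5% CO₂. Then stimulated with LPS (50 ng/mL final) and treated with test compounds. TNF-α was measured in supernatant at 4 h and IL-1β at 18 h by DuoSet ELISA.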

SMILES	inhibition at 25 µg/mL [%]
CC(=O)OC[C@H]1O[C@@H](SC(=S)C2=C(Nc3ccc(Cl)cc3Cl)CC(C)(C)CC2=O)[C@H](OC(C)=O)[C@@H](OC(C)=O)[C@H]1OC(C)=O	83.8
CCCCSC(=S)C1=C(Nc2ccc(Cl)cc2)CC(C)(C)CC1=O	10.5
CCCCCCCCCCCSC(=S)C1=C(Nc2ccc(Cl)cc2)CC(C)(C)CC1=O	-56.6
CC(=O)OC[C@H]1O[C@@H](SC(=S)C2=C(Nc3ccc(Cl)cc3)CC(C)(C)CC2=O)[C@H](OC(C)=O)[C@@H](OC(C)=O)[C@@H]1OC(C)=O	83.8
CC1(C)CC(=O)C(C(=S)SCc2ccccc2)=C(Nc2ccc(Br)cc2)C1	-50.3
CC1(C)CC(=O)C=C(Nc2ccc(Cl)cc2Cl)C1	6.3
CC1(C)CC(=O)C(C(=S)SCCO)=C(Nc2ccc(Br)cc2)C1	-33.5
CC1(C)CC(=O)C(C(=S)SCCO)=C(Nc2ccc(Cl)cc2Cl)C1	-50.3
CC1(C)CC(=O)C(C(=S)SCCO)=C(Nc2ccc(Cl)cc2)C1	0
CCCCCCCCCCCSC(=S)C1=C(Nc2ccc(Cl)cc2Cl)CC(C)(C)CC1=O	29.3

Test system: CC-1
Assay: Cytotoxicity against Wistar rat CC1 cells after 48 hrs by MTT assay
Format: cell-based
Conditions: CC-1, 48 h
Summary of the method: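 Plated at 6 × 10⁴ cells/mL for 24 h at 37 °C, 5% CO₂, then exposed to compounds (up to 20 µg/mL) in triplicate for 48 h. MTT 0.5 mg/mL for 4 h, formazan dissolved in DMSO, A540; mean ± SD of triplicates.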

SMILES	IC50 [µg/mL]
CC(=O)OC[C@H]1O[C@@H](SC(=S)C2=C(Nc3ccc(Cl)cc3Cl)CC(C)(C)CC2=O)[C@H](OC(C)=O)[C@@H](OC(C)=O)[C@H]1OC(C)=O	> 20
CC(=O)OC[C@H]1O[C@@H](SC(=S)C2=C(Nc3ccc(Cl)cc3)CC(C)(C)CC2=O)[C@H](OC(C)=O)[C@@H](OC(C)=O)[C@@H]1OC(C)=O	> 20

Test system: J774.2
Assay: Antiinflammatory activity in lipopolysaccharide-induced mouse J774.2 cells assessed as inhibition of nitric oxide production after 24 hrs by Griess method
Format: functional, cell-based
Conditions: J774.2, 24 h
Summary of the method: as §1

SMILES	IC50 [µM]
CC(=O)OC[C@H]1O[C@@H](SC(=S)C2=C(Nc3ccc(Cl)cc3)CC(C)(C)CC2=O)[C@H](OC(C)=O)[C@@H](OC(C)=O)[C@@H]1OC(C)=O	44.3

Test system: PBMC
Assay: Immunosuppressive activity against human PBMC assessed as inhibition of PHA/PMA-induced IL2 production after 18 hrs by ELISA
Conditions: not given

SMILES	IC50 [µg/mL]	inhibition
CC(=O)OC[C@H]1O[C@@H](SC(=S)C2=C(Nc3ccc(Cl)cc3Cl)CC(C)(C)CC2=O)[C@H](OC(C)=O)[C@@H](OC(C)=O)[C@H]1OC(C)=O	2.1 (≈ 3.04 µM)	–
CCCCSC(=S)C1=C(Nc2ccc(Cl)cc2)CC(C)(C)CC1=O	> 20	–
CCCCCCCCCCCSC(=S)C1=C(Nc2ccc(Cl)cc2)CC(C)(C)CC1=O	> 20	–
CC(=O)OC[C@H]1O[C@@H](SC(=S)C2=C(Nc3ccc(Cl)cc3)CC(C)(C)CC2=O)[C@H](OC(C)=O)[C@@H](OC(C)=O)[C@@H]1OC(C)=O	3.5 (≈ 5.33 µM)	Dose-dependent effect
CC1(C)CC(=O)C(C(=S)SCc2ccccc2)=C(Nc2ccc(Br)cc2)C1	> 20	–
CC1(C)CC(=O)C=C(Nc2ccc(Cl)cc2Cl)C1	> 20	–
CC1(C)CC(=O)C(C(=S)SCCO)=C(Nc2ccc(Br)cc2)C1	> 20	Dose-dependent effect
CC1(C)CC(=O)C(C(=S)SCCO)=C(Nc2ccc(Cl)cc2Cl)C1	> 20	–
CC1(C)CC(=O)C(C(=S)SCCO)=C(Nc2ccc(Cl)cc2)C1	> 20	–
CCCCCCCCCCCSC(=S)C1=C(Nc2ccc(Cl)cc2Cl)CC(C)(C)CC1=O	> 20	–

Test system: 3T3-L1
Assay: Cytotoxicity against mouse 3T3L1 cells after 48 hrs by MTT assay
Format: cell-based
Conditions: 3T3-L1, 48 h
Summary of the method: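 3T3-L1 mouse embryo fibroblasts in DMEM with 10% FBS. Plated at 6 × 10⁴ cells/mL for 24 h at 37 °C, 5% CO₂, then exposed to compounds (up to 20 µg/mL) in triplicate for 48 h. Viability by MTT 0.5 mg/mL for 4 h, DMSO solubilization, absorbance at 540 nm; mean ± SD of triplicates.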

SMILES	IC50 [µg/mL]
CC(=O)OC[C@H]1O[C@@H](SC(=S)C2=C(Nc3ccc(Cl)cc3Cl)CC(C)(C)CC2=O)[C@H](OC(C)=O)[C@@H](OC(C)=O)[C@H]1OC(C)=O	> 20
CC(=O)OC[C@H]1O[C@@H](SC(=S)C2=C(Nc3ccc(Cl)cc3)CC(C)(C)CC2=O)[C@H](OC(C)=O)[C@@H](OC(C)=O)[C@@H]1OC(C)=O	> 20

Test system: THP-1
Assay: Antiinflammatory activity in PMA-stimulated human THP1 cells assessed as inhibition of LPS-induced IL-1beta production at 25 ug/mL after 18 hrs
Format: functional
Conditions: THP-1, 18 h
Summary of the method: as §2

SMILES	inhibition at 25 µg/mL [%]
CC(=O)OC[C@H]1O[C@@H](SC(=S)C2=C(Nc3ccc(Cl)cc3Cl)CC(C)(C)CC2=O)[C@H](OC(C)=O)[C@@H](OC(C)=O)[C@H]1OC(C)=O	86
CCCCSC(=S)C1=C(Nc2ccc(Cl)cc2)CC(C)(C)CC1=O	-92.9
CCCCCCCCCCCSC(=S)C1=C(Nc2ccc(Cl)cc2)CC(C)(C)CC1=O	-15.8
CC(=O)OC[C@H]1O[C@@H](SC(=S)C2=C(Nc3ccc(Cl)cc3)CC(C)(C)CC2=O)[C@H](OC(C)=O)[C@@H](OC(C)=O)[C@@H]1OC(C)=O	46.8
CC1(C)CC(=O)C(C(=S)SCc2ccccc2)=C(Nc2ccc(Br)cc2)C1	-158
CC1(C)CC(=O)C=C(Nc2ccc(Cl)cc2Cl)C1	38.5
CC1(C)CC(=O)C(C(=S)SCCO)=C(Nc2ccc(Br)cc2)C1	5.5
CC1(C)CC(=O)C(C(=S)SCCO)=C(Nc2ccc(Cl)cc2Cl)C1	16.5
CC1(C)CC(=O)C(C(=S)SCCO)=C(Nc2ccc(Cl)cc2)C1	48.1
CCCCCCCCCCCSC(=S)C1=C(Nc2ccc(Cl)cc2Cl)CC(C)(C)CC1=O	30.3
